Assay outcomes: PubChem BioAssay, several laboratories
Most compounds without a hit are left out; they make up all but 2.3% or so of the library.
JNK3 inh – JNK3 kinase activity inhibitors, primary screen, biochemical, human, purified enzyme; HTS; inhibition, % at 8 µM; 60,000 compounds, 0.61% hits; AID 746, 2007; in the data active = inhibition above about 17%
SF1 activator – activators of human SF-1, primary screen, cell-based, CHO-K1, Gal4-SF-1 LBD, luciferase luminescence | Steroidogenic factor 1 (Homo sapiens), Q13285 | CHO-K1 Gal4-SF-1 LBD luciferase reporter; % increase over DMSO SF-1-specific signal | activation, % at 10 µM | 65,000 compounds, 1.9% hits | AID 522, 2006;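 active = activation above the mean activation of all tested compounds plus 3 SD, cut at about 50% in these data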
Target sequence (Q13285 whole entry, looked up, the tested form may be a part): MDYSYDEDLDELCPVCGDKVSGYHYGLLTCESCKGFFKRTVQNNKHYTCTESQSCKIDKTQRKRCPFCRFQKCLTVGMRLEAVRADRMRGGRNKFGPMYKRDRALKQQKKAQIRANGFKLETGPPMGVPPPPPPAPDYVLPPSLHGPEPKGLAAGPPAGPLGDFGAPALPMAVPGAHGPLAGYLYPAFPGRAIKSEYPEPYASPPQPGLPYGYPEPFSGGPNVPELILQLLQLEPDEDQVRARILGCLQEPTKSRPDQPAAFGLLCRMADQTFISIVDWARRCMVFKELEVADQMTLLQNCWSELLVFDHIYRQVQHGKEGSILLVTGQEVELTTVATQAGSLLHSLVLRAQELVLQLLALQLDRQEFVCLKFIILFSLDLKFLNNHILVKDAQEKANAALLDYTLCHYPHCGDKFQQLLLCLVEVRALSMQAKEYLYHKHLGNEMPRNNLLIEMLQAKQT
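Assay system: CHO-K1 cells co-transfected with Gal4 DBD–human SF-1 LBD, 5xGal4 luciferase reporter / Input: 4,000 cells per well / Incubation: 20 h compound exposure at 37 °C after 1 h cell settling / Detection: SteadyLite luciferase luminescence / Control set: DMSO negative control and −SF1 background wells / Replication: one test per compound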
MT1-MMP txn act – MT1-MMP promoter reporter activation – cell-based, luciferase luminescence, primary screen; HT1080 MT1-MMP promoter luciferase reporter, overnight; active compounds read high; activation factor at 10 µM; 86,000 compounds, 0.16% hits; AID 750, 2007;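 active = activation factor of at least 2 for MT1-MMP transcription at 10 µM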
RORa activator – activators of orphan receptor RORA, primary screen, cell-based, luminescence; Nuclear receptor ROR-alpha (Homo sapiens), P35398; CHO-K1 Gal4-RORA LBD luciferase reporter; percent increase over mock-subtracted basal signal; 65,000 compounds, 1.5% hits; AID 560, 2006; activation, % at 10 µM;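 active = activation above the mean of all tested compounds plus 3 SD, cut at about 49% in these data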
Large screens that a line does not name were inactive.

COc1ccc(NC2=Nc3ccccc3CC2)cc1	SF1 activator 57.6, RORa activator 62.7
O=C(Cn1cnc2c(oc3ccccc32)c1=O)c1ccccc1	SF1 activator 61, RORa activator 93
CN(C)c1ccc(-c2ccccc2)nn1	RORa activator 55.6 (no result: JNK3 inh)
CC(C)c1nc(N2CCN(C(=O)c3ccccc3)CC2)c(C#N)c2c1COC(C)(C)C2	SF1 activator 53
Nc1nc2ccccc2n1/N=C/c1ccc(Br)cc1	SF1 activator 69.1, RORa activator 69.5
COC(=O)c1cc(CN2CCN(c3ccccc3C)CC2)ccc1O	none (no result: JNK3 inh, SF1 activator, RORa activator)
O=C1CCCN1CCCNc1ncnc2c1cnn2-c1ccc(Cl)cc1	RORa activator 69
Nc1nc(SCc2ccc(Cl)cc2)ns1	none
CC1C/C(=N\NC(=S)NC(C)C)CC(C)(C)C1 (stereo not drawn)	none (no result: JNK3 inh, SF1 activator, RORa activator)
CCc1nnc2c3cnn(-c4ccc(C)c(C)c4)c3ncn12	SF1 activator 57.6, RORa activator 56.9 (no result: JNK3 inh, MT1-MMP txn act)
Clc1ccc(-n2ncc3c(NCc4ccco4)ncnc32)cc1	SF1 activator 76, RORa activator 65
Cc1c(C(=O)N2CCOCC2)sc2nc(-c3ccccc3)cn12	SF1 activator 82, RORa activator 58
O=c1c2c([nH]c3ccc(Br)cc13)CCCC2	none
c1ccc(CNc2ncnc3c2cnn3Cc2ccccc2)cc1	none (no result: JNK3 inh, SF1 activator, RORa activator)
Cc1cnc(NC(=O)c2ccco2)s1	SF1 activator 53, RORa activator 71 (no result: JNK3 inh)
Brc1ccc(-c2cn3cccnc3n2)cc1	RORa activator 53
Nc1nc2ccc(C(=O)Nc3ccccc3)cc2s1	SF1 activator 90.3, RORa activator 61.7
CCOC(=O)N1CCN(S(=O)(=O)c2cccc3ccc(C)nc23)CC1	none
CCC(Oc1ccc2c(c1)C(=O)CC(C)(C)O2)C(=O)NCCN1CCCCCC1 (stereo not drawn)	none
Cc1cccc(OCC(=O)N2CCC(c3ccccc3)C2)c1 (stereo not drawn)	none
c1ccc(-n2ncc3c(NCc4cccnc4)ncnc32)cc1	RORa activator 52
COc1ccc(-n2ncc3c(NCc4ccco4)ncnc32)cc1	SF1 activator 69, RORa activator 62
Clc1ccc(Cn2ncc3c(NCc4ccco4)ncnc32)c(Cl)c1	SF1 activator 62
COc1ccccc1C1C(C#N)=C(N)N(c2cccnc2)C2=C1C(=O)CC(C)(C)C2 (stereo not drawn)	none (no result: JNK3 inh, SF1 activator, RORa activator)
O=C(Nc1ccc(-c2cn3ccsc3n2)cc1)C1CC1	SF1 activator 61
COc1cccc2cc(-c3cn4ccc(C)cc4n3)c(=O)oc12	none (no result: JNK3 inh, SF1 activator, RORa activator)
COc1ccc(-n2ncc3c(NCc4cccs4)ncnc32)cc1	SF1 activator 82
O=C(Nc1ccccc1)c1cc2ccccc2o1	none (no result: JNK3 inh, SF1 activator, RORa activator)
COc1ccccc1N1CCN(C(=O)CSc2ncccc2-c2nc3ccccc3[nH]2)CC1	none (no result: JNK3 inh)
c1ccc(Nc2nc3ccccc3[nH]2)nc1	SF1 activator 54.7, RORa activator 78.6
CC(N1CCOC1=O)S(=O)(=O)c1ccccc1 (stereo not drawn)	none (no result: JNK3 inh, SF1 activator, RORa activator)
CCCC[C@@H]1C[C@H]1C(NS(=O)(=O)c1cccc2cccnc12)c1ccc(-c2ccccc2)cc1 (stereo partly drawn)	none (no result: JNK3 inh, SF1 activator, RORa activator)
COc1ccccc1NC(=O)c1cc2ccccc2o1	MT1-MMP txn act 2 (no result: JNK3 inh, SF1 activator, RORa activator)
N#CC1=C(N)SC(N)=C(C#N)C1CCC1CCCCC1	none
OCCNc1ncnc2c1ncn2Cc1ccccc1	none
CCN1C(=O)CC(N2CCN(CC(=O)NC(C)C)CC2)C1=O (stereo not drawn)	none (no result: JNK3 inh, SF1 activator, RORa activator)
Cc1ccccc1OCc1nc(-c2ccc(NC(=O)c3ccco3)cc2)no1	RORa activator 58 (no result: JNK3 inh)
Clc1ccc(OCc2nnc(-c3ccccc3Br)o2)c(Cl)c1	RORa activator 90
COc1ccc(Nc2nccc3c2nnn3C)cc1	RORa activator 53
Cc1noc(C)c1CSc1nc2ccccc2c(=O)n1-c1ccc(Cl)cc1	none (no result: JNK3 inh, SF1 activator, RORa activator)
Cc1c(C(=O)Nc2cccc3cccnc23)oc2ccccc12	none
COc1ccc(-n2ncc3c(NCCCN4CCOCC4)ncnc32)cc1	SF1 activator 53
COc1ccc(C2C(C(=O)Nc3ccc4c(c3)OCCO4)c3ccccc3C(=O)N2C)cc1 (stereo not drawn)	none (no result: JNK3 inh, SF1 activator, RORa activator)
CCOC(=O)c1[nH]c(C)c(C(=O)Nc2cccc(Cl)c2C)c1C	RORa activator 64.2
O=C(COc1cccc2cccnc12)Nc1nccs1	RORa activator 75
COc1ccccc1N1CCN(c2ccc(-c3ccccc3)nn2)CC1	none (no result: JNK3 inh)
CC(=NC1CCCCC1)C1=C(O)c2ccccc2C1=O	RORa activator 88.1
CN(CC(=O)N1CCc2ccccc21)S(=O)(=O)c1cccs1	SF1 activator 55, RORa activator 52 (no result: JNK3 inh, MT1-MMP txn act)
Cc1ccc(-c2noc(CSc3nc(N)cc(N)n3)n2)cc1	SF1 activator 61, RORa activator 58
Cc1noc(/C=C/c2ccco2)c1S(=O)(=O)N1CCC(C(=O)N2c3ccccc3CC2C)CC1 (stereo not drawn)	none
CCCSc1nnc(-c2c[nH]c3ccccc23)n1C	SF1 activator 52
CC(=O)c1c(C)[nH]c(C(=O)OCC(=O)NCCc2ccc(F)cc2)c1C	none
O=C(O)c1ccc(Br)c(S(=O)(=O)N2CCCC2)c1	none
Cc1cc(NC(=O)c2cccs2)n(-c2ccccc2)n1	none (no result: JNK3 inh, SF1 activator, RORa activator)
COc1ccc(NC(=O)c2cc3ccccc3o2)cc1	SF1 activator 54, RORa activator 53
O=C(CSc1ncn[nH]1)Nc1ccccc1-c1ccccc1	none (no result: JNK3 inh, SF1 activator, RORa activator)
CCOC(=O)c1c(NC(=O)C(F)(OC)C(F)(F)F)sc(C(=O)N2CCCCC2)c1C (stereo not drawn)	none
CC1CCCN(c2ccc(C(=O)NCC3CCCO3)cn2)C1 (stereo not drawn)	SF1 activator 57.5
NC(=O)C1=NOC(CNc2ncc(C(F)(F)F)cc2Cl)C1 (stereo not drawn)	none (no result: JNK3 inh, SF1 activator, RORa activator)
Cc1cc(C)nc(Nc2nc3ccccc3[nH]2)n1	none
O=C(CCN1C(=O)c2ccccc2C1=O)Nc1ccc(-c2nc3ccccc3o2)cc1	SF1 activator 53, RORa activator 50
CCOC(=O)CSc1nc2c(sc3ccccc32)c(=O)n1CCCN1CCOCC1	JNK3 inh 24
COc1cccc2cc(-c3cn4cccc(C)c4n3)c(=O)oc12	SF1 activator 52.8
Clc1cc(Br)ccc1OCCOCCN1CCOCC1	none
CC1=NC(=O)C(N=Nc2cccc(O)c2)N1c1ccccc1 (stereo not drawn)	MT1-MMP txn act 2 (no result: JNK3 inh, SF1 activator, RORa activator)
O=C1NC(=O)c2c(NC(=O)C3CCCO3)cccc21 (stereo not drawn)	JNK3 inh 21.2
COc1ccc(-c2noc(Cc3cccs3)n2)cc1	RORa activator 56.9
CCOc1ccccc1NC(=O)CCN1CCN(S(=O)(=O)c2ccc(Br)cc2)CC1	none
Cc1nnc(SCc2ccc3c(c2)OCO3)s1	none (no result: JNK3 inh, SF1 activator, RORa activator)
CCOC(=O)N1CCC(NC(=O)c2cc(C(=O)NCC(OC)OC)ccc2CO)CC1	none (no result: JNK3 inh, SF1 activator, RORa activator)
Cc1nc2c3cnn(-c4ccc(C)c(C)c4)c3ncn2n1	SF1 activator 65.1
CC(C)C(=O)Nc1cccc(NC(=O)c2cc3ccccc3o2)c1	none
COc1ccc(-n2ncc3c(NCc4ccccn4)ncnc32)cc1	SF1 activator 56
O=C(CN1C(=O)c2ccccc2C1=O)Nc1ccccc1C(=O)NC1CCCCC1	none (no result: JNK3 inh, SF1 activator, RORa activator)
Cc1ccc(-n2ncc3c(=O)n(CC#N)cnc32)cc1C	none
Cc1nc2sc(-c3ccccc3)cc2c(=O)[nH]1	none (no result: JNK3 inh, SF1 activator, RORa activator)
Cc1ccccc1Nc1ncnc2c1cnn2-c1ccccc1	none
